Data: ChEMBL document CHEMBL1134485, “Diguanidino and "reversed" diamidino 2,5-diarylfurans as antimicrobial agents” (2001)
Values after ≈ are worked out from the molar mass of the structure shown.

Key:
Candida albicans [1] = assay: Minimum fungicidal concentration against Candida albicans 156.97; type: functional
Outline: (§1)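 Yeast MFC: after broth macrodilution (RPMI 1640/MOPS pH 7.0, 0.5 × 10³ to 2.5 × 10³ CFU/mL, 35 °C, 48 h or 72 h for C. neoformans, drug 100 to 0.09 µg/mL), 100 µL from tubes with complete inhibition plated on Sabouraud agar; lowest concentration yielding three or fewer colonies recorded.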

Candida albicans [2] = assay: Minimum fungicidal concentration against Candida albicans 159.95; type: functional; outline: as §1
Candida albicans [3] = assay: Minimum fungicidal concentration against Candida albicans A39; type: functional; outline: as §1
Candida albicans [4] = assay: Minimum fungicidal concentration against Candida albicans 116.98; type: functional; outline: as §1
Candida albicans [5] = assay: Minimum fungicidal concentration against Candida albicans 117.00; type: functional; outline: as §1
Candida albicans [6] = assay: Minimum inhibitory concentration required to inhibit 80% inoculum of Candida albicans 149.97; type: functional
Outline: (§2)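 Broth macrodilution following NCCLS M27-T, drug dilutions 100 to 0.09 µg/mL, in RPMI 1640 with glutamine, no bicarbonate, buffered to pH 7.0 with 0.165 M MOPS. Inoculum grown at 35 °C, adjusted to 0.5 × 10³ to 2.5 × 10³ CFU/mL, incubated at 35 °C and read at 48 h. MIC80 is the lowest concentration giving […] visual turbidity relative to the growth-control tube.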

Candida albicans [7] = assay: Minimum inhibitory concentration required to inhibit 80% inoculum of Candida albicans 156.97; type: functional; outline: as §2
Candida albicans [8] = assay: Minimum inhibitory concentration required to inhibit 80% inoculum of Candida albicans 159.95; type: functional; outline: as §2
Candida albicans [9] = assay: Minimum inhibitory concentration required to inhibit 80% inoculum of Candida albicans A39; type: functional; outline: as §2
Cryptococcus neoformans [10] = assay: Minimum inhibitory concentration required to inhibit 100% inoculum of Cryptococcus neoformans H99; type: functional
Candida albicans [11] = assay: Minimum inhibitory concentration required to inhibit 100% inoculum of Candida albicans 116.98; type: functional
Candida albicans [12] = assay: Minimum inhibitory concentration required to inhibit 100% inoculum of Candida albicans 117.00; type: functional
Candida albicans [13] = assay: Minimum inhibitory concentration required to inhibit 100% inoculum of Candida albicans 126.97; type: functional
Candida albicans [14] = assay: Minimum inhibitory concentration required to inhibit 100% inoculum of Candida albicans 149.97; type: functional
Candida albicans [15] = assay: Minimum inhibitory concentration required to inhibit 100% inoculum of Candida albicans 156.97; type: functional
Candida albicans [16] = assay: Minimum inhibitory concentration required to inhibit 100% inoculum of Candida albicans 159.95; type: functional
Candida albicans [17] = assay: Minimum inhibitory concentration required to inhibit 100% inoculum of Candida albicans A39; type: functional
Candida albicans [18] = assay: Minimum inhibitory concentration required to inhibit 80% inoculum of Candida albicans 116.98; type: functional; outline: as §2
Candida albicans [19] = assay: Minimum inhibitory concentration required to inhibit 80% inoculum of Candida albicans 117.00; type: functional; outline: as §2
Candida albicans [20] = assay: Minimum inhibitory concentration required to inhibit 80% inoculum of Candida albicans 126.97; type: functional; outline: as §2
Cryptococcus neoformans [21] = assay: Minimum fungicidal concentration against Cryptococcus neoformans H99; type: functional; outline: as §1
Fusarium solani [22] = assay: Minimum fungicidal concentration against Fusarium solani 152.89; type: functional
Outline: (§3)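 Mould MFC: 100 µL aliquots from macrodilution tubes (RPMI 1640/MOPS pH 7.0, 0.5 × 10³ to 2.5 × 10³ CFU/mL conidial inoculum, 30 °C, 48-72 h, drug 100 to 0.09 µg/mL) showing complete growth inhibition plated on Sabouraud agar; MFC taken as lowest drug concentration giving three or fewer colonies.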

Fusarium solani [23] = assay: Minimum inhibitory concentration required to inhibit 100% inoculum of Fusarium solani 152.89; type: functional
Fusarium solani [24] = assay: Minimum inhibitory concentration required to inhibit 80% inoculum of Fusarium solani 152.89; type: functional
Outline: (§4)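 Mould broth macrodilution, drug dilutions 100 to 0.09 µg/mL, in RPMI 1640 buffered at pH 7.0 with 0.165 M MOPS. Isolates are grown on Sabouraud dextrose agar at 30 °C for 4-14 days. Conidia are harvested in 0.85% NaCl/0.05% Tween 80, counted by hemocytometer, and diluted to 0.5 × 10³ to 2.5 × 10³ CFU/mL. Cultures incubated at 30 °C for 48-72 h until the control grows. MIC80 read visually against the growth control.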

[25] = test system: Mycobacterium tuberculosis; assay: In vitro minimum inhibitory concentration required to inhibit Mycobacterium tuberculosis; type: functional
Outline: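 M. tuberculosis H37Rv grown in BACTEC 12B medium; fluorometric broth microdilution (Microplate Alamar Blue Assay). […] MIC = lowest concentration reducing relative fluorescence units by ≥90% relative to control culture. Testing done by TAACF.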

Rhizopus arrhizus [26] = assay: Minimum inhibitory concentration required to inhibit 100% inoculum of Rhizopus arrhizus 117.89; type: functional
Rhizopus arrhizus [27] = assay: Minimum inhibitory concentration required to inhibit 80% inoculum of Rhizopus arrhizus 117.89; type: functional; outline: as §4
Rhizopus arrhizus [28] = assay: Minimum fungicidal concentration against Rhizopus arrhizus 117.89; type: functional; outline: as §3
Cryptococcus neoformans [29] = assay: Minimum inhibitory concentration required to inhibit 80% inoculum of Cryptococcus neoformans H99; type: functional
Outline: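 Broth macrodilution following NCCLS M27-T, drug dilutions 100 to 0.09 µg/mL, in RPMI 1640 with glutamine, no bicarbonate, MOPS 0.165 M, pH 7.0. Inoculum grown at 35 °C, 0.5 × 10³ to 2.5 × 10³ CFU/mL, incubated at 35 °C and interpreted at […]. MIC80 is the lowest concentration with turbidity […] of the growth control.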

Nucleic Acid [30] = test system: Nucleic Acid
Nucleic Acid [31] = test system: Nucleic Acid; remark: listed apart in the source

Structure (SMILES): Cc1ccc(C(=N)Nc2ccc(-c3ccc(-c4ccc(NC(=N)c5ccc(C)cn5)cc4C)o3)c(C)c2)nc1
- MFC (Candida albicans [1]): > 100 µg/mL
- MFC (Candida albicans [2]): 3.12 µg/mL (≈ 6.06 µM)
- MFC (Candida albicans [3]): 25 µg/mL (≈ 48.6 µM)
- MFC (Candida albicans [4]): > 100 µg/mL
- MFC (Candida albicans [5]): 25 µg/mL (≈ 48.6 µM)
- MIC (Candida albicans [6]): 0.78 µg/mL (≈ 1.52 µM)
- MIC (Candida albicans [7]): 1.56 µg/mL (≈ 3.03 µM)
- MIC (Candida albicans [8]): 0.79 µg/mL (≈ 1.54 µM)
- MIC (Candida albicans [9]): 1.56 µg/mL (≈ 3.03 µM)
- MIC (Cryptococcus neoformans [10]): 1.56 µg/mL (≈ 3.03 µM)
- MIC (Candida albicans [11]): 1.56 µg/mL (≈ 3.03 µM)
- MIC (Candida albicans [12]): 3.12 µg/mL (≈ 6.06 µM)
- MIC (Candida albicans [13]): 3.12 µg/mL (≈ 6.06 µM)
- MIC (Candida albicans [14]): 1.56 µg/mL (≈ 3.03 µM)
- MIC (Candida albicans [15]): 3.15 µg/mL (≈ 6.12 µM)
- MIC (Candida albicans [16]): 1.58 µg/mL (≈ 3.07 µM)
- MIC (Candida albicans [17]): 1.56 µg/mL (≈ 3.03 µM)
- MIC (Candida albicans [18]): 1.56 µg/mL (≈ 3.03 µM)
- MIC (Candida albicans [19]): 0.78 µg/mL (≈ 1.52 µM)
- MIC (Candida albicans [20]): 1.56 µg/mL (≈ 3.03 µM)
- MFC (Cryptococcus neoformans [21]): > 100 µg/mL
- MFC (Fusarium solani [22]): 50 µg/mL (≈ 97.2 µM)
- MIC (Fusarium solani [23]): 50 µg/mL (≈ 97.2 µM)
- MIC (Fusarium solani [24]): 3.12 µg/mL (≈ 6.06 µM)
- MIC [25]: 2 µg/mL (≈ 3.89 µM)
- MIC (Rhizopus arrhizus [26]): 1.56 µg/mL (≈ 3.03 µM)
- MIC (Rhizopus arrhizus [27]): 0.78 µg/mL (≈ 1.52 µM)
- MFC (Rhizopus arrhizus [28]): 1.56 µg/mL (≈ 3.03 µM)
- MIC (Cryptococcus neoformans [29]): 1.56 µg/mL (≈ 3.03 µM)
- ΔTm (Nucleic Acid [30]): 24.3
- ΔTm (Nucleic Acid [31]): 10.8
